Among all 200,000 compounds or so, about 170 (0.085%) were called active. The sample holds actives, similar compounds and a random draw of the others, so the mix is not that of the screen. A number with no mark means an inactive call.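 The calls were made as follows: active = inhibition above 40% at the single screening dose; inactive = the rest.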

Sequence of DNA repair protein RAD51 homolog 1 (Homo sapiens) (Q06609 whole entry, looked up): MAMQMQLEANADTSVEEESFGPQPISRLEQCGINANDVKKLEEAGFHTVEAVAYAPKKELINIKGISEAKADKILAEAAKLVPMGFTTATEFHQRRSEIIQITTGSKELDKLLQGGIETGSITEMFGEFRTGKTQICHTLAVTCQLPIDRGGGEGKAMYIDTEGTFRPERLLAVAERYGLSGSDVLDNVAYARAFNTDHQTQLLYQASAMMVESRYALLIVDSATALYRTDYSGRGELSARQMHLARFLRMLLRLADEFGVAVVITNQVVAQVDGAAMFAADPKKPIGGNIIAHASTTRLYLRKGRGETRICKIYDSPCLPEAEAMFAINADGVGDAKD

For this assay, the target named is DNA repair protein RAD51 homolog 1 (Homo sapiens) (UniProt Q06609). The assay is described as follows: human RAD51 strand exchange inhibitors, primary screen, biochemical, fluorescence (AID 1385).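 Also: 0% = DMSO control wells and 100% = blanks with heterologous ssDNA.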 The following applies: hRad51 DNA strand exchange, fluorescence dequenching; at 10 µM; active compounds read high. Put shortly:
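Read-out basis: percent inhibition relative to plate controls and blanks / Assay system: human Rad51 nucleoprotein filaments preassembled on unlabelled ssDNA / Timing: filaments 15 min 37 °C, then compound 30 min / Control set: per-plate controls and blanks / Technique: fluorescence dequenching at 485/520 nm / Compound: 10 µM final, single point / Also added: Fluorescein- and BHQ1-tagged 47-mer duplex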
Usually inhibition stands for the change of the read-out against control, counted positive when it falls. For `CC(=O)OCCOCn1cnn2c(=O)c(Br)c(C)nc12`, the inhibition was 1.73%.

Consider `OC(CNCc1ccc2c(c1)OCO2)COc1ccccc1` (configuration not stated), for which the inhibition is 1.14%.

Turning to `O=C(N/N=C/c1ccco1)c1csc2c1CCCC2`, the inhibition is 7.09%.

Turning to `Cn1c(SCC(=O)N/N=C/c2ccc(O)c(O)c2)nc2ccccc21`, the inhibition is -10.2%.

`CC(C)(C)c1ccc(/C=C2\Oc3c(ccc(O)c3CN3CCN(CCO)CC3)C2=O)cc1`: the inhibition is -31.8%.

In the case of `O=S(=O)(c1cccc(-c2nnc3n2CCCCC3)c1)N1CCOCC1`, the inhibition was 6.72%.

Turning to `Cc1nc2nc(SCC(=O)c3ccccc3)[nH]c2cc1Br`, the inhibition was -17.9%.

Regarding `Cc1cccn2c(CNCC(C)Oc3cccnc3)c(C(=O)N3CCOCC3)nc12` (configuration not stated), the inhibition is -2.58%.

With `CSC1=NCCN1C(=O)c1ccc(S(=O)(=O)N2CCOCC2)cc1`, the inhibition was -4.11%.

As for `CCC(CC)c1nnc(NS(=O)(=O)Cc2ccccc2)s1`, the inhibition is 84.4% (active).

`COc1ccc(Cl)cc1S(=O)(=O)N1CCC(O)(c2ccc(Cl)cc2)CC1`: the inhibition was 10.6%.

On to `O=C(Cc1cccc2ccccc12)NNC(=O)Nc1ccc(Cl)cc1`, for which the inhibition is 18.3%.

For `COc1ccccc1/C=C/C=N/NC(=O)CN1CCN(Cc2ccccc2)CC1`, the inhibition is -30.5%.

For the compound `O=c1cc(CCl)nc2scc(-c3ccccc3)n12`, the inhibition is -3.51%.

With `COC(=O)c1sccc1NC(=O)CC1C(=O)NCCN1C(=O)Nc1ccc(F)cc1F` (configuration not stated), the inhibition was 1.89%.

`O=C(O)COCC(=O)NCc1csc2ccc(Cl)cc12`: the inhibition is 15%.

For the compound `O=C(Nc1cccc2c1N(C(=O)c1ccco1)CCC2)c1ccco1`, the inhibition was 15.4%.

On to `Fc1ccc(-c2csc(-c3ccc(C4SCCS4)cc3)n2)cc1F`, for which the inhibition is 1.29%.

For `CCSC1=NCCN1S(=O)(=O)c1ccc(F)cc1`, the inhibition was -1.84%.

In the case of `Nc1ccccc1SC(C[N+](=O)[O-])c1ccccc1` (configuration not stated), the inhibition was 14.8%.

On to `NS(=O)(=O)c1ccc(CNC(=O)c2cnccn2)cc1`, for which the inhibition was 7.99%.

In the case of `Cc1ccc(Nc2c3c(nc4ccccc24)CCC3)cc1`, the inhibition was 16.7%.

`CCNc1nc(NCC)nc(N/N=C/c2ccc(O)c(OC)c2)n1`: the inhibition is 5.6%.

As for `NC(=O)c1nnsc1-c1ccc(-c2snnc2C(N)=O)cc1`, the inhibition was -31.9%.

`O=C(Nc1nc2ccc([N+](=O)[O-])cc2s1)c1ccncc1`: the inhibition was 6.33%.

As to `Cc1ccsc1/C=N/NC(=O)Cc1cc(=O)[nH][nH]1`, the inhibition is 16.7%.

For the compound `Nc1c(N(CCO)C(=O)C2CCCCC2)c(=O)[nH]c(=O)n1Cc1ccccc1`, the inhibition was -7.08%.

As to `Cc1ccc2c(c1)nnc1nnc(SCC(=O)O)n12`, the inhibition is 3.89%.

As to `COc1ccc(OC)c(NC(=O)N[C@H](Cc2ccccc2)C(=O)NN)c1`, the inhibition is 19%.

Regarding `COC(=O)C1=C[C@@H](C(=O)OC)[C@@H]2C3=C(C(=O)[C@]2(C)NC(=O)c2ccccc2)[C@H](C)n2c(=O)n(C)c(=O)n2[C@@H]3C1`, the inhibition is -1.64%.

As for `O=C(C1=C(O)C(=O)N(CCOCCO)C1c1ccccn1)c1cccs1` (configuration not stated), the inhibition is 21.9%.

Consider `O=S(=O)(Nc1ccc(Cl)cn1)c1cnc(Cl)c(Br)c1`, for which the inhibition is 12%.

In the case of `CC(NC(=O)C(=O)Nc1nccs1)c1ccccc1` (configuration not stated), the inhibition is 2.32%.

`O=C1NNC(c2ccccc2)=N/C1=C\c1ccc(Cl)cc1`: the inhibition was -17%.

With `O=C(CCc1ccccc1)NNc1ccc(F)cc1`, the inhibition is 4.26%.

Turning to `S=c1nc2ccccc2c2nc(-c3cccnc3)[nH]n12`, the inhibition is 1.9%.

For the compound `O=S(=O)(c1ccccc1)N1CN(Cc2ccc(F)cc2)c2nc3ccccc3nc21`, the inhibition is 7.4%.

With `COc1ccc2nc(NC(=O)NC3CCCCC3)sc2c1`, the inhibition was -16.2%.

Turning to `NS(=O)(=O)c1ccc(NC(=O)COC(=O)c2cc3ccccc3oc2=O)cc1`, the inhibition is 3.3%.

With `Cc1nc2cc(NC(=O)Nc3cccc(F)c3)ccc2n1C`, the inhibition was 2.24%.

Regarding `COC(=O)c1cc(C(=O)OCC(=O)Nc2cc(C)on2)cc([N+](=O)[O-])c1`, the inhibition was -19.8%.

As to `COc1ccccc1N1CCN(C(=O)CSc2ncnc3c2cnn3-c2ccc(C)c(C)c2)CC1`, the inhibition is -12.6%.

In the case of `Cc1ccc(C(=O)NNC2=Nc3cc([N+](=O)[O-])ccc3OC2)cc1`, the inhibition was 3.01%.

`Cc1cc(N)n(-c2ccc(S(=O)(=O)N3CCCC3)cc2[N+](=O)[O-])n1`: the inhibition was 4.97%.

Consider `Cc1ncn2cc(-c3ccc(Cl)cc3Cl)[nH]c(=O)c12`, for which the inhibition is -9.91%.

As to `CCn1c(CN2C(=O)CSc3ccccc32)n[nH]c1=S`, the inhibition was 3.47%.

Turning to `Cc1ccc(-c2cc(C(=O)NN)n[nH]2)o1`, the inhibition is 8.49%.

The values above are taken from PubChem BioAssay AID1385 (PCMD, 2008).
